Laboratory results taken from ChEMBL document CHEMBL1131139, “Synthesis and antibacterial activity of ketolides (6-O-methyl-3-oxoerythromycin derivatives): a new class of antibacterials highly potent against macrolide-resistant and -susceptible respiratory pathogens” (1998).
≈ marks a conversion by molar mass, not a printed value.

Assays:
Assay type in all cases: functional
Escherichia coli = test: In vitro inhibitory activity against Escherichia coli (250 UC5)
Summary of the method: (§1)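 Two-fold agar dilution on Mueller-Hinton agar (pH 7.4). Inoculum from overnight plate cultures suspended in Mueller-Hinton broth, adjusted to 10^9 CFU/mL, diluted 1:200 and spotted by multipoint inoculator at about 10^4 CFU/spot. Plates incubated 37 °C for 20 h. MIC taken as lowest concentration with no visible growth.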

Haemophilus influenzae [1] = test: In vitro inhibitory activity against Haemophilus influenzae (351CB12); summary of the method: as §1
Haemophilus influenzae [2] = test: In vitro inhibitory activity against Haemophilus influenzae (351HT3); summary of the method: as §1
[3] = tested on: Staphylococcus epidermidis; test: In vitro inhibitory activity against Staphylococcus epidermidis (EryRi 012GO11i); summary of the method: as §1
Staphylococcus aureus [4] = test: In vitro inhibitory activity against Staphylococcus aureus (011UC4); summary of the method: as §1
Staphylococcus aureus [5] = test: In vitro inhibitory activity against Staphylococcus aureus (EryRi 011GO25i); summary of the method: as §1
Streptococcus pneumoniae [6] = test: In vitro inhibitory activity against Streptococcus pneumoniae (032UC1); summary of the method: as §1
Streptococcus pneumoniae [7] = test: In vitro inhibitory activity against Streptococcus pneumoniae (EryRc 030SJ1); summary of the method: as §1
Streptococcus pneumoniae [8] = test: In vitro inhibitory activity against Streptococcus pneumoniae (EryRi 030SJ5i); summary of the method: as §1
Streptococcus pyogenes = test: In vitro inhibitory activity against Streptococcus pyogenes (02A1UC1); summary of the method: as §1
Staphylococcus aureus [9] = test: In vitro inhibitory activity against Staphylococcus aureus (EryRc 011CB20); summary of the method: as §1

In the case of `CC[C@H]1OC(=O)[C@H](C)C(=O)[C@H](C)[C@@H](O[C@@H]2O[C@H](C)C[C@H](N(C)C)[C@H]2O)[C@](C)(OC)C[C@@H](C)/C(=N\OCCNCCCn2ccnc2)[C@H](C)[C@@H](O)[C@]1(C)O`, the MIC (Escherichia coli) is reported as 40 µg/mL (≈ 53.1 µM), the MIC (Haemophilus influenzae [1]) is reported as 5 µg/mL (≈ 6.63 µM) and the MIC (Haemophilus influenzae [2]) is reported as 5 µg/mL (≈ 6.63 µM). It also gave an MIC [3] of 1.2 µg/mL (≈ 1.59 µM), an MIC (Staphylococcus aureus [4]) of 0.3 µg/mL (≈ 0.398 µM) and an MIC (Staphylococcus aureus [5]) of 2.5 µg/mL (≈ 3.32 µM). The MIC (Streptococcus pneumoniae [6]) was 0.3 µg/mL (≈ 0.398 µM), the MIC (Streptococcus pneumoniae [7]) was 40 µg/mL (≈ 53.1 µM) and the MIC (Streptococcus pneumoniae [8]) was 20 µg/mL (≈ 26.5 µM). It also gave an MIC (Streptococcus pyogenes) of 0.04 µg/mL (≈ 0.0531 µM) and an MIC (Staphylococcus aureus [9]) of 40 µg/mL (≈ 53.1 µM).
Work on `CC[C@H]1OC(=O)[C@H](C)C(=O)[C@H](C)[C@@H](O[C@@H]2O[C@H](C)C[C@H](N(C)C)[C@H]2O)[C@](C)(OC)C[C@@H](C)/C(=N\OC2CCCN(C)C2)[C@H](C)[C@@H](O)[C@]1(C)O` (some centres undefined) yielded an MIC (Escherichia coli) of 40 µg/mL (≈ 57.1 µM), an MIC (Haemophilus influenzae [1]) of 10 µg/mL (≈ 14.3 µM) and an MIC (Haemophilus influenzae [2]) of 10 µg/mL (≈ 14.3 µM). For the same molecule, the MIC [3] was 0.6 µg/mL (≈ 0.857 µM), the MIC (Staphylococcus aureus [4]) was 0.08 µg/mL (≈ 0.114 µM) and the MIC (Staphylococcus aureus [5]) was 0.3 µg/mL (≈ 0.429 µM). For the same molecule, the MIC (Streptococcus pneumoniae [6]) was 0.02 µg/mL (≈ 0.0286 µM), the MIC (Streptococcus pneumoniae [7]) was 10 µg/mL (≈ 14.3 µM) and the MIC (Streptococcus pneumoniae [8]) was 40 µg/mL (≈ 57.1 µM). It also gave an MIC (Streptococcus pyogenes) of 0.04 µg/mL (≈ 0.0571 µM) and an MIC (Staphylococcus aureus [9]) of 40 µg/mL (≈ 57.1 µM).
With `CC[C@H]1OC(=O)[C@H](C)C(=O)[C@H](C)[C@@H](O[C@@H]2O[C@H](C)C[C@H](N(C)C)[C@H]2O)[C@](C)(OC)C[C@@H](C)/C(=N\OCCN2CCC2)[C@H](C)[C@@H](O)[C@]1(C)O` the MIC (Escherichia coli) was 40 µg/mL (≈ 58.3 µM), the MIC (Haemophilus influenzae [1]) was 10 µg/mL (≈ 14.6 µM) and the MIC (Haemophilus influenzae [2]) was 40 µg/mL (≈ 58.3 µM). For the same molecule, the MIC [3] was 5 µg/mL (≈ 7.29 µM), the MIC (Staphylococcus aureus [4]) was 0.6 µg/mL (≈ 0.875 µM) and the MIC (Staphylococcus aureus [5]) was 2.5 µg/mL (≈ 3.64 µM). The MIC (Streptococcus pneumoniae [6]) was 20 µg/mL (≈ 29.2 µM), the MIC (Streptococcus pneumoniae [7]) was 0.3 µg/mL (≈ 0.437 µM) and the MIC (Streptococcus pneumoniae [8]) was 2.5 µg/mL (≈ 3.64 µM). For the same molecule, the MIC (Streptococcus pyogenes) was 0.04 µg/mL (≈ 0.0583 µM) and the MIC (Staphylococcus aureus [9]) was 40 µg/mL (≈ 58.3 µM).
`CC[C@H]1OC(=O)[C@H](C)C(=O)[C@H](C)[C@@H](O[C@@H]2O[C@H](C)C[C@H](N(C)C)[C@H]2O)[C@](C)(OC)C[C@@H](C)C(=O)[C@H](C)[C@H]2N(CCCCc3cccc(Cl)c3)C(=O)O[C@]12C` gave an MIC (Escherichia coli) of 40 µg/mL (≈ 51.3 µM), an MIC (Haemophilus influenzae [1]) of 1.2 µg/mL (≈ 1.54 µM) and an MIC (Haemophilus influenzae [2]) of 1.2 µg/mL (≈ 1.54 µM). It also gave an MIC [3] of 0.15 µg/mL (≈ 0.192 µM), an MIC (Staphylococcus aureus [4]) of 0.04 µg/mL (≈ 0.0513 µM) and an MIC (Staphylococcus aureus [5]) of 0.6 µg/mL (≈ 0.77 µM). For the same molecule, the MIC (Streptococcus pneumoniae [6]) was 0.02 µg/mL (≈ 0.0257 µM), the MIC (Streptococcus pneumoniae [7]) was 2.5 µg/mL (≈ 3.21 µM) and the MIC (Streptococcus pneumoniae [8]) was 0.08 µg/mL (≈ 0.103 µM). For the same molecule, the MIC (Streptococcus pyogenes) was 0.02 µg/mL (≈ 0.0257 µM) and the MIC (Staphylococcus aureus [9]) was 10 µg/mL (≈ 12.8 µM).
`CC[C@H]1OC(=O)[C@H](C)C(=O)[C@H](C)[C@@H](O[C@@H]2O[C@H](C)C[C@H](N(C)C)[C@H]2O)[C@](C)(OC)C[C@@H](C)/C(=N\O)[C@H](C)[C@@H](O)[C@]1(C)O` showed an MIC (Escherichia coli) of 40 µg/mL (≈ 66.4 µM), an MIC (Haemophilus influenzae [1]) of 1.2 µg/mL (≈ 1.99 µM) and an MIC (Haemophilus influenzae [2]) of 20 µg/mL (≈ 33.2 µM). It also gave an MIC [3] of 0.6 µg/mL (≈ 0.995 µM), an MIC (Staphylococcus aureus [4]) of 0.3 µg/mL (≈ 0.498 µM) and an MIC (Staphylococcus aureus [5]) of 1.2 µg/mL (≈ 1.99 µM). For the same molecule, the MIC (Streptococcus pneumoniae [6]) was 0.08 µg/mL (≈ 0.133 µM), the MIC (Streptococcus pneumoniae [7]) was 40 µg/mL (≈ 66.4 µM) and the MIC (Streptococcus pneumoniae [8]) was 40 µg/mL (≈ 66.4 µM). It also gave an MIC (Streptococcus pyogenes) of 0.15 µg/mL (≈ 0.249 µM) and an MIC (Staphylococcus aureus [9]) of 40 µg/mL (≈ 66.4 µM).
For `CC[C@H]1OC(=O)[C@H](C)C(=O)[C@H](C)[C@@H](O[C@@H]2O[C@H](C)C[C@H](N(C)C)[C@H]2O)[C@](C)(OC)C[C@@H](C)/C(=N\O[C@H]2CCCNC2)[C@H](C)[C@@H](O)[C@]1(C)O`, the MIC (Escherichia coli) was 40 µg/mL (≈ 58.3 µM), the MIC (Haemophilus influenzae [1]) was 2.5 µg/mL (≈ 3.64 µM) and the MIC (Haemophilus influenzae [2]) was 20 µg/mL (≈ 29.2 µM). For the same molecule, the MIC [3] was 2.5 µg/mL (≈ 3.64 µM), the MIC (Staphylococcus aureus [4]) was 1.2 µg/mL (≈ 1.75 µM) and the MIC (Staphylococcus aureus [5]) was 5 µg/mL (≈ 7.29 µM). For the same molecule, the MIC (Streptococcus pneumoniae [6]) was 0.3 µg/mL (≈ 0.437 µM), the MIC (Streptococcus pneumoniae [7]) was 40 µg/mL (≈ 58.3 µM) and the MIC (Streptococcus pneumoniae [8]) was 0.08 µg/mL (≈ 0.117 µM). The MIC (Streptococcus pyogenes) was 0.3 µg/mL (≈ 0.437 µM) and the MIC (Staphylococcus aureus [9]) was 40 µg/mL (≈ 58.3 µM).
`CC[C@H]1OC(=O)[C@H](C)[C@@]2(O)O[C@@](C)(C[C@@H](C)/C(=N\O)[C@H](C)[C@@H](O)[C@]1(C)O)[C@H](O[C@@H]1O[C@H](C)C[C@H](N(C)C)[C@H]1O)[C@H]2C` showed an MIC (Escherichia coli) of 40 µg/mL (≈ 67.9 µM), an MIC (Haemophilus influenzae [1]) of 10 µg/mL (≈ 17 µM) and an MIC (Haemophilus influenzae [2]) of 10 µg/mL (≈ 17 µM). It also gave an MIC [3] of 40 µg/mL (≈ 67.9 µM), an MIC (Staphylococcus aureus [4]) of 40 µg/mL (≈ 67.9 µM) and an MIC (Staphylococcus aureus [5]) of 40 µg/mL (≈ 67.9 µM). It also gave an MIC (Streptococcus pneumoniae [6]) of 40 µg/mL (≈ 67.9 µM), an MIC (Streptococcus pneumoniae [7]) of 40 µg/mL (≈ 67.9 µM) and an MIC (Streptococcus pneumoniae [8]) of 40 µg/mL (≈ 67.9 µM). For the same molecule, the MIC (Streptococcus pyogenes) was 40 µg/mL (≈ 67.9 µM) and the MIC (Staphylococcus aureus [9]) was 40 µg/mL (≈ 67.9 µM).
`CCCN1C(=O)O[C@]2(C)[C@@H](CC)OC(=O)[C@H](C)C(=O)[C@H](C)[C@@H](O[C@@H]3O[C@H](C)C[C@H](N(C)C)[C@H]3O)[C@](C)(OC)C[C@@H](C)C(=O)[C@H](C)[C@@H]12` gave an MIC (Escherichia coli) of 40 µg/mL (≈ 61.1 µM), an MIC (Haemophilus influenzae [1]) of 40 µg/mL (≈ 61.1 µM) and an MIC (Haemophilus influenzae [2]) of 40 µg/mL (≈ 61.1 µM). It also gave an MIC [3] of 40 µg/mL (≈ 61.1 µM), an MIC (Staphylococcus aureus [4]) of 1.2 µg/mL (≈ 1.83 µM) and an MIC (Staphylococcus aureus [5]) of 5 µg/mL (≈ 7.64 µM). It also gave an MIC (Streptococcus pneumoniae [6]) of 0.04 µg/mL (≈ 0.0611 µM), an MIC (Streptococcus pneumoniae [7]) of 40 µg/mL (≈ 61.1 µM) and an MIC (Streptococcus pneumoniae [8]) of 40 µg/mL (≈ 61.1 µM). It also gave an MIC (Streptococcus pyogenes) of 0.15 µg/mL (≈ 0.229 µM) and an MIC (Staphylococcus aureus [9]) of 40 µg/mL (≈ 61.1 µM).
In the case of `CC[C@H]1OC(=O)[C@H](C)C(=O)[C@H](C)[C@@H](O[C@@H]2O[C@H](C)C[C@H](N(C)C)[C@H]2O)[C@](C)(OC)C[C@@H](C)C(=O)[C@H](C)[C@H]2N(CCCc3ccccc3)C(=O)O[C@]12C`, the MIC (Escherichia coli) is reported as 40 µg/mL (≈ 54.7 µM), the MIC (Haemophilus influenzae [1]) is reported as 10 µg/mL (≈ 13.7 µM) and the MIC (Haemophilus influenzae [2]) is reported as 40 µg/mL (≈ 54.7 µM). For the same molecule, the MIC [3] was 1.2 µg/mL (≈ 1.64 µM), the MIC (Staphylococcus aureus [4]) was 1.2 µg/mL (≈ 1.64 µM) and the MIC (Staphylococcus aureus [5]) was 2.5 µg/mL (≈ 3.42 µM). The MIC (Streptococcus pneumoniae [6]) was 0.3 µg/mL (≈ 0.41 µM), the MIC (Streptococcus pneumoniae [7]) was 40 µg/mL (≈ 54.7 µM) and the MIC (Streptococcus pneumoniae [8]) was 20 µg/mL (≈ 27.4 µM). The MIC (Streptococcus pyogenes) was 0.15 µg/mL (≈ 0.205 µM) and the MIC (Staphylococcus aureus [9]) was 40 µg/mL (≈ 54.7 µM).
